{"data": "Measured values gathered from unrelated publications", "organism": "Staphylococcus aureus", "note": "Compare with care: the assays were run in different laboratories."}
{"Structure (SMILES)": "CC(=O)NC[C@H]1CN(c2ccc(N3CCOCC3)c(F)c2)C(=O)O1", "assay": "microbial growth", "system": "MSSA", "setting": "clinical isolate", "measurement": "MIC90", "value": "2 µg/mL"}
{"Structure (SMILES)": "O=C(/C=C/C=C/c1ccccc1)c1ccccc1OCc1ccc(F)cc1", "assay": "microbial growth, well diffusion", "system": "MTCC96", "setting": "1000 µg/mL, 18 h", "measurement": "inhibition zone", "value": "7 mm"}
{"Structure (SMILES)": "COc1cc2c(cc1OC)-c1cc3ccc(OC)c(OC)c3c[n+]1CC2", "assay": "microbial growth", "setting": "24 h", "measurement": "MIC50", "value": "205 µM"}
{"Structure (SMILES)": "CN[C@H](CC(C)C)C(=O)N[C@H]1C(=O)N[C@@H](CC(N)=O)C(=O)N[C@H]2C(=O)N[C@H]3C(=O)N[C@H](C(=O)N[C@H](C(=O)O)c4cc(O)cc(O)c4-c4cc3ccc4O)[C@H](O)c3ccc(c(Cl)c3)Oc3cc2cc(c3O[C@@H]2O[C@H](CO)[C@@H](O)[C@H](O)[C@H]2O[C@H]2C[C@](C)(N)[C@H](O)[C@H](C)O2)Oc2ccc(cc2Cl)[C@H]1O", "assay": "microbial growth", "system": "MRSA", "setting": "clinical isolate", "measurement": "MIC90", "value": "2 µg/mL"}
{"Structure (SMILES)": "COc1cc2c(cc1OC)[C@@H]1Cc3ccc(OC)c(OC)c3CN1CC2", "assay": "microbial growth", "setting": "24 h", "measurement": "MIC50", "value": "> 1600 µM"}
{"Structure (SMILES)": "C=C[C@]1(C)C[C@@H](OC(=O)CS[C@@H]2C[C@H]3CC[C@@H](C2)N3C)[C@]2(C)[C@H](C)CC[C@]3(CCC(=O)[C@H]32)[C@@H](C)[C@@H]1O", "assay": "microbial growth", "system": "MRSA", "setting": "clinical isolate", "measurement": "MIC90", "value": "0.125 µg/mL"}
{"Structure (SMILES)": "CCCS(=O)(=O)Oc1cc(C=NNC(=O)CSc2nc3ccc(Cl)cc3c(=O)n2-c2ccccc2)ccc1OC", "assay": "microbial growth, well diffusion", "system": "MRSA", "setting": "20 µg/mL", "measurement": "inhibition zone", "value": "2 mm"}
{"Structure (SMILES)": "CNC(C)C1CCC(N)C(OC2C(N)CC(N)C(OC3OCC(C)(O)C(NC)C3O)C2O)O1 (centres unmarked)", "assay": "microbial killing, broth dilution", "system": "ATCC25923", "setting": "24 h", "measurement": "MBC", "value": "8000 µM"}
{"Structure (SMILES)": "CC1(C)S[C@@H]2[C@H](NC(=O)[C@H](N)c3ccccc3)C(=O)N2[C@H]1C(=O)O", "assay": "microbial growth", "system": "MSSA", "setting": "clinical isolate", "measurement": "MIC90", "value": "64 µg/mL"}
{"Structure (SMILES)": "Cc1cccc2c(=O)n(-c3ccccc3)c(SCC(=O)NN=Cc3ccc(OS(C)(=O)=O)cc3)nc12", "assay": "microbial growth, well diffusion", "system": "MRSA", "setting": "20 µg/mL", "measurement": "inhibition zone", "value": "2 mm"}
{"Structure (SMILES)": "O=C(/C=C/C=C/c1ccccc1)c1ccccc1OCc1cccc(Cl)c1", "assay": "microbial growth, well diffusion", "system": "MTCC96", "setting": "1000 µg/mL, 18 h", "measurement": "inhibition zone", "value": "7 mm"}
{"Structure (SMILES)": "CCS(=O)(=O)Oc1ccc(C=NNC(=O)CSc2nc3c(C)cccc3c(=O)n2-c2ccccc2)cc1", "assay": "microbial growth, well diffusion", "system": "MRSA", "setting": "20 µg/mL", "measurement": "inhibition zone", "value": "3 mm"}
{"Structure (SMILES)": "CC[C@H]1OC(=O)[C@H](C)[C@@H](O[C@H]2C[C@@](C)(OC)[C@@H](O)[C@H](C)O2)[C@H](C)[C@@H](O[C@@H]2O[C@H](C)C[C@H](N(C)C)[C@H]2O)[C@](C)(O)C[C@@H](C)/C(=N\\OCOCCOC)[C@H](C)[C@@H](O)[C@]1(C)O", "assay": "microbial growth", "system": "MRSA", "setting": "clinical isolate", "measurement": "MIC90", "value": "64 µg/mL"}
{"Structure (SMILES)": "Nc1ccc(S(=O)(=O)Nc2ncccn2)cc1", "assay": "microbial growth, well diffusion", "system": "MRSA", "setting": "20 µg/mL", "measurement": "inhibition zone", "value": "2 mm"}
{"Structure (SMILES)": "O=C(/C=C/C=C/c1ccccc1)c1ccccc1OCc1ccc(Cl)c(Cl)c1", "assay": "microbial growth, well diffusion", "system": "MTCC96", "setting": "1000 µg/mL, 18 h", "measurement": "inhibition zone", "value": "7 mm"}
{"Structure (SMILES)": "CCS(=O)(=O)Oc1ccc(C=NNC(=O)CSc2nc3c(C)cccc3c(=O)n2-c2ccccc2)cc1OC", "assay": "microbial growth, well diffusion", "system": "MRSA", "setting": "20 µg/mL", "measurement": "inhibition zone", "value": "3 mm"}
{"Structure (SMILES)": "CN(C)CCCN1c2ccccc2Sc2ccc(Cl)cc21", "assay": "microbial killing, broth dilution", "system": "ATCC43300", "setting": "18 h", "measurement": "MBC", "value": "64 µg/mL"}
